Results on eleven compounds are retold here after ChEMBL document CHEMBL2440109, “Synthesis and antimycobacterial activity of isoniazid derivatives from renewable fatty acids” (2013).

Common to all, as to type: functional
Experiment [1] concerns Mycobacterium tuberculosis. Description: Antimycobacterial activity against isoniazid-resistant Mycobacterium tuberculosis ATCC 35822 harboring katG mutant after 7 days by REMA assay. The gist of the method: (§1)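 MIC by resazurin microtiter assay. Bacteria suspended in sterile water with glass beads, vortexed, turbidity set to McFarland tube 1 (3.2 × 10^6 CFU/mL), then diluted 1:20 in Middlebrook 7H9. Compounds in DMSO, two-fold serial dilutions (100.0-3.2 µg/mL) in 7H9 with 10% OADC. Incubated 37 °C for 7 days, resazurin added, further 2 days at 37 °C. MIC read from colour change.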

For experiment [2], the system named is Mycobacterium tuberculosis. Description: Antimycobacterial activity against isoniazid-resistant Mycobacterium tuberculosis 1896HF harboring inhA mutant after 7 days by REMA assay. The method, boiled down: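 MIC by resazurin microtiter assay. Bacteria suspended in sterile water with glass beads, vortexed, turbidity set to McFarland tube 1 (3.2 × 10^6 CFU/mL), then diluted 1:20 in Middlebrook 7H9. Incubated 37 °C for 7 days, resazurin added, further 2 days at 37 °C. MIC read from colour change.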

Experiment [3] has as its system Mycobacterium tuberculosis. Description: Antimycobacterial activity against rifampicin-resistant Mycobacterium tuberculosis ATCC 35338 harboring rpoB His-526-Tir gene mutant after 7 days by REMA assay. The gist of the method:
as §1

Structures are written as SMILES. In brackets after ≈: the same amount, converted by molar mass. A value given as a limit tells only on which side of the number the result lay.

The term MIC denotes the lowest concentration found to suppress growth.

Consider `CCCCCCCCCCCCCCCC(=O)NNC(=O)c1ccncc1`, for which the results for the MIC in experiment [1], in experiment [2] and in experiment [3] were 0.125 µg/mL (≈ 0.333 µM), 0.78 µg/mL (≈ 2.08 µM) and 0.003 µg/mL (≈ 0.00799 µM), respectively.

For `CCCCCCCCCCCCCCCCCC(=O)NNC(=O)c1ccncc1`, the MIC in experiment [1] is 0.25 µg/mL (≈ 0.619 µM); in experiment [2] it was 3.12 µg/mL (≈ 7.73 µM); in experiment [3], 0.003 µg/mL (≈ 0.00743 µM).

As to `CCCCCCCC/C=C\CCCCCCCC(=O)NNC(=O)c1ccncc1`, the minimum inhibitory concentration (MIC) in experiment [1] amounted to 0.25 µg/mL (≈ 0.623 µM); in experiment [2] it was 1.56 µg/mL (≈ 3.88 µM); in experiment [3], 0.003 µg/mL (≈ 0.00747 µM).

Take `CCCCCCCC/C=C/CCCCCCCC(=O)NNC(=O)c1ccncc1`: the MIC in experiment [1] was more than 50 µg/mL; in experiment [2] it was 6.25 µg/mL (≈ 15.6 µM); in experiment [3] it was 0.0019 µg/mL (≈ 0.00473 µM).

Consider `CCCCCC[C@@H](O)C/C=C\CCCCCCCC(=O)NNC(=O)c1ccncc1`, for which the MIC turned out to be 25 µg/mL (≈ 59.9 µM) in experiment [1], 12.5 µg/mL (≈ 29.9 µM) in experiment [2] and 0.015 µg/mL (≈ 0.0359 µM) in experiment [3].

Consider `CCCCC/C=C\C/C=C\CCCCCCCC(=O)NNC(=O)c1ccncc1`, for which the values for the MIC in experiment [1], in experiment [2] and in experiment [3] were 2 µg/mL (≈ 5.01 µM), 12.5 µg/mL (≈ 31.3 µM) and 0.03 µg/mL (≈ 0.0751 µM), respectively.

`CC/C=C\C/C=C\C/C=C\CCCCCCCC(=O)NNC(=O)c1ccncc1`: the minimal inhibitory concentration (MIC) in experiment [1] came to 25 µg/mL (≈ 62.9 µM); in experiment [2] it was 12.5 µg/mL (≈ 31.4 µM); in experiment [3], 0.03 µg/mL (≈ 0.0755 µM).

As to `NNC(=O)c1ccncc1` [ISONIAZID], the figures for the minimal inhibitory concentration (MIC) in experiment [1], in experiment [2] and in experiment [3] were 2 µg/mL (≈ 14.6 µM), 2 µg/mL (≈ 14.6 µM) and 0.015 µg/mL (≈ 0.109 µM), respectively.

With `CCCCCCCC/C=C\CCCCCCCC(=O)O` [OLEIC ACID], the MIC in experiment [1], in experiment [2] and in experiment [3] was more than 100 µg/mL in each case.

Regarding `CCCCCCCC/C=C\CCCCCCCC(=O)NN` [OLEOHYDRAZIDE], the MIC in experiment [1] is 50 µg/mL (≈ 169 µM); in experiment [2], more than 100 µg/mL; in experiment [3] it was 50 µg/mL (≈ 169 µM).

For `CO[C@H]1/C=C/O[C@@]2(C)Oc3c(C)c(O)c4c(O)c(c(/C=N/N5CCN(C)CC5)c(O)c4c3C2=O)NC(=O)/C(C)=C\C=C\[C@H](C)[C@H](O)[C@@H](C)[C@@H](O)[C@@H](C)[C@H](OC(C)=O)[C@@H]1C` [RIFAMPIN], the figures for the minimal inhibitory concentration (MIC) in experiment [1] and in experiment [3] were 0.03 µg/mL (≈ 0.0365 µM) and more than 2 µg/mL, respectively.
